Assay outcomes deposited in PubChem by several laboratories.
PREPL inhibitor = inhibits the human prolyl oligopeptidase-like enzyme; inhibition, % at 5.96 µM; Q4J6C6; 0.68% of 320,000 active; recombinant PREPL, fluorescence polarization activity-based probe; AID 2751; in the data active = inhibition above about 43%
MEKK2wt PB1 HTS = raises or lowers MEK5 binding to wildtype human MEKK2 PB1 domain; 1.1% of 290,000 active; Q9Y2U5; bead flow cytometry, Alexa488-MEK5 binding to MEKK2 WT; actives lie on both sides; binding response (% of control), % at 10 µM; AID 1531; in the data active = binding response below about 67% or above about 130%
Apaf1 inhib = inhibitors of human Apaf-1 apoptosome | 0.71% of 330,000 active | reconstituted apoptosome caspase-3 activity, DEVD-Rh110 fluorescence | inhibition, % at 20 µM; active = inhibition of at least 40% at 20 µM
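Medium: Hepes buffer, pH 7.5 / System: biochemical Apaf-1 apoptosome reconstitution / Measured by: Rh110 fluorescence, excitation 480 nm, emission 540 nm / Times: compound with Apaf-1, dATP, procaspase-3 30 min, then 50 min reaction, room temperature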
MEKK3 PB1 HTS = MEKK3-MEK5 PB1 interaction, increase or decrease | Q99759 | bead-based flow cytometry, Alexa488-MEK5 binding to MEKK3; actives lie on both sides; 0 = blocked by unlabeled MEK5, 100 = vehicle | binding response (% of control), % at 10 µM | 1.4% of 290,000 active;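 active = binding response more than 3 SD above or below the average of its plate-row segment, actives on both sides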;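 also: Alexa488 bead fluorescence after subtracting the streptavidin-only scavenger bead signal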
UBC13 polyUb = blocks human UBC13 polyubiquitin chain formation. 0.47% of 330,000 active. inhibition, % at 20 µM. TR-FRET. AID 485273; in the data active = inhibition above about 45%, passing the limit was not always enough
MEKK2mut PB1 HTS = signal of MEK5 binding to mutant human MEKK2 PB1 domain | bead flow cytometry, Alexa488-MEK5 binding to MEKK2 mutant | percent response, % at 10 µM | 0.35% of 290,000 active; in the data active = percent response above about 24%, passing the limit was not always enough
MEKK2wt confirm = raises or lowers MEK5 binding to wildtype human MEKK2, retest; bead flow cytometry, Alexa488-MEK5 binding to MEKK2 WT; actives lie on both sides; 2.4% of 5,900 active; binding response (% of control), % at 10 µM; shares compounds with MEKK3 PB1 HTS; in the data active = binding response below about 16% or above about 210%; inactive = in between
MEKK2mut-MEK5 = signal of MEK5 binding to mutant human MEKK2, retest; shares compounds with MEKK3 PB1 HTS; bead flow cytometry, Alexa488-MEK5 binding to MEKK2 mutant; percent response, % at 10 µM; 2% of 5,900 active; in the data active = percent response mostly above about 71%, no sharp cut-off; inactive = mostly below about 38%;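 also: higher means compound restores mutant binding toward wildtype level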
MEKK3-MEK5 inh = MEKK3-MEK5 PB1 inhibition, single concentration confirmation | shares compounds with MEKK3 PB1 HTS | bead flow cytometry, Alexa488-MEK5 binding to MEKK3; hits give low values | binding response (% of control), % at 10 µM | 1.8% of 5,900 active;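 active = binding response below 72% of control, or above a set upper limit, though filed actives all read lower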;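 also: lower values mean stronger disruption of MEK5 binding to MEKK3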
A number is an active result; 0 = inactive; - = no result given; [ ] = another dose, or the depositor's remark. Only some compounds are listed: those with a hit (about 3.1% of all), similar ones and a draw of the others.

SMILES	PREPL inhibitor	MEKK2wt PB1 HTS	Apaf1 inhib	MEKK3 PB1 HTS	UBC13 polyUb	MEKK2mut PB1 HTS	MEKK2wt confirm	MEKK2mut-MEK5	MEKK3-MEK5 inh
CCOC(=O)c1cc(-c2ccc(/C=N\n3cnnc3)o2)ccc1Cl	0	0	0	0	0	0	-	-	-
CC(=O)c1cc(-c2ccccc2)n(CCC(=O)NC(C)(C)C)c1C	0	36.0[inhibitor]	0	25.0[inhibitor]	0	0	0	0	0
COc1ccc(NC(=O)CC(C)c2ccccc2)cc1S(=O)(=O)N1CCOCC1 (centres undefined)	0	-	0	-	0	-	-	-	-
CCOC(=O)Cc1csc(N/N=C/c2ccccc2)n1	0	0	0	154.0	0	0	0	0	0
Cc1cc(-c2cc(N)n(-c3ccccc3)n2)c(C)n1C1CCCC1	0	-5.0[inhibitor]	0	0	0	0	0	0	0
Fc1ccc(N2CCN(Cc3nnc(-c4ccccc4)o3)CC2)cc1	0	0	0	135.0	0	0	0	0	0
COc1ccccc1C(=O)NC(=O)COC(=O)c1ccc([N+](=O)[O-])cc1Cl	0	-	0	-	0	-	-	-	-
O=C(CN1C(=O)NC2(CCCCC2)C1=O)N1CCOCC1	0	-	0	-	0	-	-	-	-
Cn1cc(CN2CCC(C(=O)Nc3ccc(Oc4ccccc4F)cc3)CC2)cn1	0	0	0	0	0	0	-	-	-
CC(=O)N/N=C/c1c(C)[nH]n(-c2ccccc2)c1=O	0	0	0	0	0	0	-	-	-
COc1ccc2c(c1O)-c1ccccc1CCN(C)C2	0	0	0	0	0	0	-	-	-
C#CCOCCOCCOCCNc1nc(N2CCN(C(=O)CCCCCCCCCCNC(=O)[C@@H](CCSC)n3cc(CCO)nn3)CC2)nc(N2CCN(C(=O)CCCCCCCCCCNC(=O)[C@H](CCSC)n3cc(CCO)nn3)CC2)n1	0	-	0	-	0	-	-	-	-
COc1ccc(N2CCN(Cc3cc(OC)c(O)c([N+](=O)[O-])c3)CC2)cc1	0	0	0	0	0	0	-	-	-
Cn1ncc2c(NNC(=O)c3ccccc3Cl)ncnc21	0	0	0	129	0	0	0	0	0
COc1cc(/C=C2/SC(=S)N(CC(=O)O)C2=O)ccc1OCC(=O)Nc1ccc(C)c(C)c1	0	0	0	0	0	0	-	-	-
CCCCn1c(O)c(/C=C/C=C/C=Nc2ccccc2)sc1=S	0	-5.0	0	21.0[inhibitor]	0	0	0	0	35.0
CN(C)CCCN(C(=O)c1cc(-c2cccs2)nc2ccccc12)c1nc2c(F)cccc2s1	0	172	0	0	0	27	0	0	0
C=CCOCCn1[nH]c2ccccc2c1=O	0	-	0	-	0	-	-	-	-
N=c1c2c(-c3ccccc3)c(-c3ccccc3)n(Cc3ccccc3)c2ncn1CCCn1ccnc1	0	146	0	0	0	0	0	0	0
O=C(NCCN1CCCCCC1)C1CCN(S(=O)(=O)N2CCOCC2)CC1	0	0	0	0	0	39.0	0	0	0
O=Cc1cnc(N2CCN(Cc3ccccc3)CC2)s1	0	0	0	68[inhibitor]	0	0	0	0	0
CN(C)S(=O)(=O)N1CCC(Oc2cccc(C(=O)N3CCCCCCC3)c2)CC1	0	0	0	0	0	0	-	-	-
CN(C)c1ccc(O)c2c1CC1CC3C(N(C)C)C(=O)C(C(N)=O)=C(O)[C@@]3(O)C(=O)C1=C2O (some centres undefined)	0	0	0	0	0	0	-	-	-
COc1ccccc1CNC(=O)c1ccc2nc(N3CCOCC3)sc2c1	0	0	0	0	0	0	-	-	-
Cc1cc(N2CCN(C)CC2)ccc1NC(=O)c1cccc(S(=O)(=O)N2CCc3ccccc3C2)c1	0	195	0	0	0	0	0	0	0
